Experiments:
[1] = tested on: Rattus norvegicus; experiment: Compound was tested in vivo for its ability to inhibit DTH(delayed type hypersensitivity )in rat at a concentration of 50 mg/kg; type: functional
Procedure, shortened: (§1)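 Male CFHB rats (160-180 g, n=7-12) sensitized day 0 by tail-base s.c. FCA (0.4 mg M. tuberculosis in liquid paraffin); controls got incomplete adjuvant. Day 7 challenge: soluble M. tuberculosis extract 0.4 mg into right hind footpad, saline in left. Oral dosing once daily days 4-6 and twice day 7 (1 h before, 6 h after). Edema read at 24 h; Student's t-test.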

[2] = biological target: Dihydroorotate dehydrogenase (quinone), mitochondrial (Rattus norvegicus, UniProt Q63707); experiment: Inhibitory concentration tested against enzyme dihydroorotate dehydrogenase in rat
[3] = tested on: Mus musculus; experiment: In vivo ability to inhibit delayed type hypersensitivity in mouse at a concentration of 100 mg/kg; type: functional
Procedure, shortened: (§2)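 Male CD-1 mice (25–30 g, n = 8-16) sensitized day 0 by s.c. 1 mg methylated BSA in saline/Freund's complete adjuvant; negative controls saline/FCA. Day 7 challenge: MBSA 0.1 mg into right hind footpad, saline in left. Oral dosing once daily days 4–6 plus twice on day 7 (1 h before, 6 h after challenge). Paw edema read 24 h post-challenge; Student's t-test.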

[4] = t1/2 in mouse plasma after oral dose (30/mg/Kg); type: ADME, organism-based
Procedure, shortened: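 Male CD-1 mice (25–32 g, n=5/time point) gavaged orally 30 mg/kg (10 mL/kg). Blood by exsanguination under ether at 0, 1, 3, 6, 24, 48, 72 h, pooled per time point, heparinized; plasma stored −20 °C. Drug quantified by reversed-phase HPLC (ODS, pH 7 phosphate/acetonitrile 65:35, UV 300 nm) with internal standard and spiked-plasma calibration.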

[5] = biological target: Dihydroorotate dehydrogenase (quinone), mitochondrial (Mus musculus, UniProt O35435); experiment: Inhibitory concentration tested on enzyme dihydroorotate dehydrogenase in mouse
[6] = t1/2 in rat plasma after oral dose (10 mg/kg); type: ADME, organism-based
Procedure, shortened: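 Male Wistar CFHB rats (190–220 g, n=3/time point) given 10 mg/kg orally by gavage (10 mL/kg). Cardiac-puncture blood under ether at 0, 1, 3, 6, 24, 48, 72 h, individual heparinized samples; plasma kept at −20 °C. Levels by HPLC (ODS column, 0.1 M pH 7 phosphate 65%/acetonitrile 35%, UV 300 nm), internal standard, peak-area calibration from spiked blank plasma.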

[7] = tested on: Rattus norvegicus; experiment: Compound was tested in vivo for its ability to inhibit DTH(delayed type hypersensitivity )in rat at a concentration of 3 mg/kg; type: functional; procedure, shortened: as §1
[8] = tested on: Mus musculus; experiment: In vivo for its ability to inhibit delayed type hypersensitivity in mouse following 30 mg/kg administration.; type: functional; procedure, shortened: as §2
[9] = tested on: Rattus norvegicus; experiment: Compound was tested in vivo for its ability to inhibit DTH(delayed type hypersensitivity ) in rat at a concentration of 50 mg/kg; type: functional; procedure, shortened: as §1
[10] = tested on: Mus musculus; experiment: Compound was tested in vivo for its ability to inhibit DTH(delayed type hypersensitivity ) in mouse at a concentration of 30 mg/kg; type: functional; procedure, shortened: as §2
[11] = tested on: Mus musculus; experiment: Compound was tested in vivo for its ability to inhibit DTH(delayed type hypersensitivity ) in mouse at a concentration of 100 mg/kg; type: functional; procedure, shortened: as §2
[12] = tested on: Rattus norvegicus; experiment: Compound was tested in vivo for its ability to inhibit DTH(delayed type hypersensitivity ) in rat at a concentration of 10 mg/kg; type: functional; procedure, shortened: as §1
[13] = tested on: Rattus norvegicus; experiment: Compound was tested in vivo for its ability to inhibit DTH(delayed type hypersensitivity ) in rat at a concentration of 1 mg/kg; type: functional; procedure, shortened: as §1
[14] = tested on: Rattus norvegicus; experiment: Compound was tested in vivo for its ability to inhibit DTH(delayed type hypersensitivity ) in rat at a concentration of 3 mg/kg; type: functional; procedure, shortened: as §1
[15] = tested on: Rattus norvegicus; experiment: Compound was tested in vivo for its ability to inhibit DTH(delayed type hypersensitivity )in rat at a concentration of 1 mg/kg; type: functional; procedure, shortened: as §1
[16] = tested on: Rattus norvegicus; experiment: Compound was tested in vivo for its ability to inhibit DTH(delayed type hypersensitivity )in rat at a concentration of 50 mg/kg
[17] = tested on: Mus musculus; experiment: Compound was tested in vivo for its ability to inhibit DTH(delayed type hypersensitivity )in mouse at a concentration of 30 mg/kg.; type: functional; procedure, shortened: as §2
[18] = tested on: Rattus norvegicus; experiment: In vivo for its ability to inhibit delayed type hypersensitivity in rat following 10 mg/kg administration.
[19] = tested on: Mus musculus; experiment: Compound was tested in vivo for its ability to inhibit DTH(delayed type hypersensitivity ) in mouse at a concentration of 10 mg/kg; type: functional; procedure, shortened: as §2

Chain of Dihydroorotate dehydrogenase (quinone), mitochondrial (Mus musculus, UniProt O35435) (O35435 whole entry): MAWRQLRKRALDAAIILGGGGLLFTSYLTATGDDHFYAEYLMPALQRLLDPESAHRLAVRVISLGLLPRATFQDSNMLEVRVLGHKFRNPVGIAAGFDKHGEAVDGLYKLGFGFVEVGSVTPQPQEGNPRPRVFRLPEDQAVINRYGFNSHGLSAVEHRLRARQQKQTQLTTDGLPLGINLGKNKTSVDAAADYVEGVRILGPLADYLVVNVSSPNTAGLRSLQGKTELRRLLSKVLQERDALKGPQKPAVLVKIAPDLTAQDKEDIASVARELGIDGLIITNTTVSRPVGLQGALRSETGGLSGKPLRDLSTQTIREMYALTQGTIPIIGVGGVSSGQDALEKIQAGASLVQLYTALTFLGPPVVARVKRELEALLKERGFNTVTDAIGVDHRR
Chain of Dihydroorotate dehydrogenase (quinone), mitochondrial (Rattus norvegicus, UniProt Q63707) (Q63707 whole entry): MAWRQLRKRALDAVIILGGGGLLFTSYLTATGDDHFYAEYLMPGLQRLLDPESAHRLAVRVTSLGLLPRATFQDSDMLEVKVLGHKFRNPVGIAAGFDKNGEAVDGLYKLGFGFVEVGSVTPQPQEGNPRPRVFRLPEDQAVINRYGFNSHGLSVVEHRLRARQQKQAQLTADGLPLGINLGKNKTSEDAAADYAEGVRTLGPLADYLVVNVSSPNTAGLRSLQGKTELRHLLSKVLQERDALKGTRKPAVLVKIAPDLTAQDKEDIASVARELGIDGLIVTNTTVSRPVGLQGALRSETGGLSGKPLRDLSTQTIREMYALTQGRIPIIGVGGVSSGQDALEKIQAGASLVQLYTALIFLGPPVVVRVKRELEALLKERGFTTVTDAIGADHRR

| SMILES | IC50 [2] [nM] | half-life [4] [h] | IC50 [5] [nM] | half-life [6] [h] | inhibition in vivo at 50 mg/kg [9] [%] | inhibition in vivo at 30 mg/kg [10] [%] | further results |
| --- | --- | --- | --- | --- | --- | --- | --- |
| N#C/C(C(=O)Nc1ccc(CCc2ccccc2)cc1)=C(/O)C1CC1 | 138 |  |  |  |  |  | inhibition in vivo at 50 mg/kg [1]: 51%; inhibition in vivo at 100 mg/kg [3]: 5% |
| N#C/C(C(=O)Nc1ccc(C(F)(F)F)cn1)=C(/O)C1CC1 | 17 | 5 | 158 | 7 |  |  | inhibition in vivo at 3 mg/kg [7]: 40%; inhibition in vivo at 100 mg/kg [3]: 67% |
| N#C/C(C(=O)Nc1cccc(Cl)c1)=C(/O)C1CC1 | 343 | 2 | 3000 | 3 | 25 |  | inhibition in vivo at 100 mg/kg [11]: 55% |
| N#C/C(C(=O)Nc1ccccc1)=C(/O)C1CC1 | 2000 |  | 1580 |  | 43 | 25 |  |
| N#C/C(C(=O)Nc1ccc(SC(F)(F)F)cc1)=C(/O)C1CC1 |  | 6 | 100 | 2 |  | 39 | inhibition in vivo at 1 mg/kg [13]: 58% |
| C/C=C/C(O)=C(\C#N)C(=O)Nc1ccc(C(F)(F)F)cc1 | 1410 |  | 4270 |  | 16 |  | inhibition in vivo at 100 mg/kg [11]: 54% |
| N#C/C(C(=O)Nc1ccccc1Cl)=C(/O)C1CC1 | 13300 |  | 16600 |  | -12 |  | inhibition in vivo at 100 mg/kg [11]: 43% |
| C=CC/C(O)=C(\C#N)C(=O)Nc1ccc(C(F)(F)F)cc1 | 107 | 23 | 63 | 4 | 79 | 75 |  |
| N#C/C(C(=O)Nc1ccc(OC(F)(F)F)cc1)=C(/O)C1CC1 | 5 | 42 | 173 | 22 |  |  | inhibition in vivo at 30 mg/kg [17]: 85%; inhibition in vivo at 1 mg/kg [15]: 78% |
| C#C/C(O)=C(\C#N)C(=O)Nc1ccc(C(F)(F)F)cc1 | 500 |  | 2090 |  | 4 |  | inhibition in vivo at 100 mg/kg [11]: 45% |
| N#C/C(C(=O)Nc1ccc(S(=O)(=O)C(F)(F)F)cc1)=C(/O)C1CC1 | 3 | 14 | 89 | 14 |  | 43 | inhibition in vivo at 3 mg/kg [14]: 66% |
| N#C/C(C(=O)Nc1ccc(C(F)(F)F)cc1)=C(/O)c1ccc(C(F)(F)F)cc1 | > 10000 |  | > 10000 |  |  |  | inhibition in vivo at 10 mg/kg [18]: 16%; inhibition in vivo at 10 mg/kg [19]: 17% |

Second part, led by results:

| IC50 [2] [nM] | half-life [4] [h] | IC50 [5] [nM] | half-life [6] [h] | SMILES | inhibition in vivo at 50 mg/kg [9] [%] | inhibition in vivo at 30 mg/kg [10] [%] | further results |
| --- | --- | --- | --- | --- | --- | --- | --- |
| 11 | 11 | 282 | 10 | Cc1cc(NC(=O)/C(C#N)=C(\O)C2CC2)ccc1C(F)(F)C(F)(F)F |  |  | inhibition in vivo at 3 mg/kg [7]: 70%; inhibition in vivo at 30 mg/kg [8]: 65% |
| 479 |  | 525 |  | N#C/C(C(=O)Nc1cccc(C(F)(F)F)c1)=C(/O)C1CC1 | 49 | 41 |  |
| 234 |  | 288 |  | Cc1ccc(NC(=O)/C(C#N)=C(\O)C2CC2)cc1 | 28 |  | inhibition in vivo at 100 mg/kg [11]: 47% |
| 251 | 13 | 195 | 7 | C=C(C)/C(O)=C(\C#N)C(=O)Nc1ccc(C(F)(F)F)cc1 | 78 |  | inhibition in vivo at 100 mg/kg [11]: 54% |
| 53 | 6 | 42 | 5 | N#C/C(C(=O)Nc1ccc(C#N)cc1)=C(/O)C1CC1 |  | 73 | inhibition in vivo at 10 mg/kg [12]: 47% |
| 18 | 14 | 178 | 4 | Cc1cc(NC(=O)/C(C#N)=C(\O)C2CC2)ccc1OC(F)(F)F |  |  | inhibition in vivo at 3 mg/kg [7]: 46%; inhibition in vivo at 30 mg/kg [8]: 61% |
| 79 | 33 | 36 | 20 | N#C/C(C(=O)Nc1ccc(Br)cc1)=C(/O)C1CC1 |  | 64 | inhibition in vivo at 10 mg/kg [12]: 58% |
|  | 21 | 36 | 22 | N#C/C(C(=O)Nc1ccc(Cl)cc1)=C(/O)C1CC1 |  |  | inhibition in vivo at 3 mg/kg [14]: 74% |
| 13 | < 2 | 445 | < 1 | CSc1ccc(NC(=O)/C(C#N)=C(\O)C2CC2)cc1 | 60 |  | inhibition in vivo at 100 mg/kg [11]: 46% |
| 11 | 10 | 178 | 13 | Cc1cc(NC(=O)/C(C#N)=C(\O)C2CC2)ccc1SC(F)(F)F |  |  | inhibition in vivo at 1 mg/kg [15]: 68%; inhibition in vivo at 30 mg/kg [8]: 55% |
| 21 | 8 | 50 | 4 | N#C/C(C(=O)Nc1ccc([N+](=O)[O-])cc1)=C(/O)C1CC1 |  |  | inhibition in vivo at 30 mg/kg [8]: 64%; inhibition in vivo at 50 mg/kg [16]: 90% |
| 16 | 3 | 417 | 3 | N#C/C(C(=O)Nc1ccc([S+]([O-])C(F)(F)F)cc1)=C(/O)C1CC1 (centres undefined) |  | 25 | inhibition in vivo at 3 mg/kg [14]: 75% |

— ChEMBL document CHEMBL1129574, “Synthesis, structure-activity relationships, and pharmacokinetic properties of dihydroorotate dehydrogenase inhibitors: 2-cyano-3-cyclopropyl-3-hydroxy-N-[3'-methyl-4'-(trifluoromethyl)phenyl ] propenamide and related compounds” (J Med Chem, 1996)
